Bioassay records: PubChem BioAssay, The Scripps Research Institute Molecular Screening Center
A selection: hits, their analogues and other compounds. The true share with any hit is near 3.6%.
IMP-1 inh-1 – IMP-1 metallo-beta-lactamase inhibitors, primary screen, biochemical, epi-absorbance readout, Pseudomonas aeruginosa enzyme. metallo-beta-lactamase IMP-1 (Pseudomonas aeruginosa). purified IMP-1, nitrocefin hydrolysis, epi-absorbance fluorescence. inhibition, % at 5.6 µM. 0.45% of 290,000 active. AID 1556, 2009;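 active = inhibition above the mean plus 3 SD of all compounds in the same screening run, cut at about 4.5% in these data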
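System: purified recombinant IMP-1 beta-lactamase. Medium: Zinc- and detergent-supplemented HEPES buffer, pH 7.1. Compound: one 5.6 µM dose […]. Schedule: 15 min preincubation plus 25 min reaction at 25 °C. Technique: Epi-absorbance fluorescence, 480 nm excitation, 530 nm emission.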
PAFAH1B3 inh – PAFAH1B3 enzyme inhibitors, primary screen, biochemical, fluorescence polarization, human; Platelet-activating factor acetylhydrolase IB subunit alpha1 (Homo sapiens), Q15102; recombinant PAFAH1B3, FP-rhodamine probe; inhibition, % at 3.39 µM; 0.28% of 340,000 active;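 active = inhibition above the screen-wide average of all tested compounds plus 3 SD, cut at about 25% in these data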
pPAFAH FP inh – pPAFAH enzyme inhibitors, primary screen, biochemical, fluorescence polarization, human; recombinant pPAFAH, FP-rhodamine probe fluorescence polarization; 1.5% of 330,000 active; inhibition, % at 3.39 µM; Platelet-activating factor acetylhydrolase (Homo sapiens), Q13093;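 active = inhibition above the mean inhibition across the screen plus 3 SD, cut at about 25% in these data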;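 note: inhibitors block binding of the rhodamine activity-based probe so polarization drops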
Target sequence (Q13093 whole entry, looked up): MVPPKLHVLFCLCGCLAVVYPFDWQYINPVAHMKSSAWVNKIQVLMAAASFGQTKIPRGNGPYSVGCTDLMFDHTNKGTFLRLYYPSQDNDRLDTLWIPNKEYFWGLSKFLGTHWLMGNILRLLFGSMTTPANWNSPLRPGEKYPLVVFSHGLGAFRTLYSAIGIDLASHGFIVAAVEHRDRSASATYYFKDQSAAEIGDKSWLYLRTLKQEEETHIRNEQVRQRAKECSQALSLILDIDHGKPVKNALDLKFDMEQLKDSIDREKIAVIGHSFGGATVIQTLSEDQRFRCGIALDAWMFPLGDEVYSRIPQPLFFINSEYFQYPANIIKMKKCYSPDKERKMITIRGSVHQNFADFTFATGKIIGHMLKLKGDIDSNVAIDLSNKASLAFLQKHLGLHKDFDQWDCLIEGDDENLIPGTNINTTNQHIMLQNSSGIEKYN
PAFAH1B2 FP inh – PAFAH1B2 enzyme inhibitors, primary screen, biochemical, fluorescence polarization, human; AID 492953, 2010; Platelet-activating factor acetylhydrolase IB subunit alpha2 (Homo sapiens), P68402; 1.2% of 340,000 active; inhibition, % at 3.39 µM; recombinant PAFAH1B2, FP-rhodamine activity probe;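 active = inhibition above the mean of all tested compounds plus 3 SD, cut at about 24% in these data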
PAFAH2 FP inh – PAFAH2 enzyme inhibitors, primary screen, biochemical, fluorescence polarization, human; inhibition, % at 3.39 µM; 0.99% of 340,000 active; recombinant PAFAH2, FP-rhodamine activity probe;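 active = inhibition above the mean over all tested compounds plus 3 SD, cut at about 30% in these data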;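 note: inhibitors block probe labeling of enzyme so polarization drops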
VIM-2 inhibitor – VIM-2 metallo-beta-lactamase inhibitors, primary screen, biochemical, epi-absorbance readout, Pseudomonas aeruginosa enzyme. AID 1527, 2009. purified VIM-2, nitrocefin hydrolysis, epi-absorbance fluorescence. 0.89% of 290,000 active. inhibition, % at 5.6 µM;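 active = inhibition above the mean of all tested compounds plus 3 SD, cutoff set per screening run, cut at about 7.5% in these data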;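 note: red hydrolysis product quenches plate fluorescence so inhibitors raise well fluorescence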
IMP-1 inh-2 – IMP-1 metallo-beta-lactamase inhibitors, confirmation, selectivity assay for selective VIM-2 inhibitor project, biochemical, epi-absorbance readout, triplicate; shares compounds with VIM-2 inhibitor; purified IMP-1, nitrocefin hydrolysis, epi-absorbance fluorescence; inhibition, % at 5.6 µM; 1,300 tested, under 10 active; AID 1856, 2009; call rule not given here
VIM-2 FRET ctr – VIM-2 inhibitors in FRET format, confirmation, artefact control for selective VIM-2 inhibitor project, biochemical, epi-absorbance artifact exclusion; shares compounds with VIM-2 inhibitor; purified VIM-2, CCF2 FRET substrate hydrolysis; 23% of 1,300 active; inhibition, % at 5.6 µM; AID 1857, 2009;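 active = inhibition above the mean of all tested compounds plus 3 SD, cut at about 19% in these data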
TEM-1 inh – TEM-1 serine beta-lactamase inhibitors, counter-screen for VIM-2 inhibitor project, biochemical, epi-absorbance, HTS | shares compounds with VIM-2 inhibitor | Purified TEM-1, nitrocefin hydrolysis, epi-absorbance fluorescence | inhibition, % at 5.6 µM | 3% of 1,300 active | AID 1866, 2009;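 active = inhibition above that campaign's mean inhibition plus 3 SD, cut at about 0.46% in these data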
Target sequence (P62593 whole entry, looked up): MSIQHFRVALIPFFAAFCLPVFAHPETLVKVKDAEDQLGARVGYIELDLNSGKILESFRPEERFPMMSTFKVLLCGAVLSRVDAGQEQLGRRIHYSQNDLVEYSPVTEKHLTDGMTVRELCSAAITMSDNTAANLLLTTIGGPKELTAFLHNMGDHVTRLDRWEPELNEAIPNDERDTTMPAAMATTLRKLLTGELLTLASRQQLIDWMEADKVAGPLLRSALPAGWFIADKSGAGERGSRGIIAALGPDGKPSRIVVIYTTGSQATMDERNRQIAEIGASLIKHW
VIM-2 confirm 2 – VIM-2 metallo-beta-lactamase inhibitors, confirmation, biochemical, epi-absorbance, hits shared with IMP-1 screen. inhibition, % at 5.6 µM. purified VIM-2, nitrocefin hydrolysis. 96% of 1,300 active. shares compounds with VIM-2 inhibitor;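 active = inhibition of the VIM-2 beta-lactamase enzyme above about 11% from the earlier first-round screen, limit read from the data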
Each line names hits and unclear results; the compound was inactive in the other large screens (follow-up assays come after a bar, where shown).

Cc1ccc2[nH]c(O)c(N=O)c2c1	none
CCCN(CCC)CCCNC(=O)c1cc2c(-c3ccc(OC)c(OC)c3)nn(C)c2s1	VIM-2 inhibitor 12 | IMP-1 inh-2 inactive | VIM-2 FRET ctr inactive | TEM-1 inh inactive | VIM-2 confirm 2 24
COc1ccccc1Nc1nc(NCCCN(C)C)nc(N)c1[N+](=O)[O-]	VIM-2 inhibitor 27 | IMP-1 inh-2 inactive | VIM-2 FRET ctr inactive | TEM-1 inh inactive | VIM-2 confirm 2 44
Cc1ccc(-c2nn3c(C)nnc3c3ccccc23)cc1S(=O)(=O)NCc1ccco1	none
COc1ccc(S(=O)(=O)Cc2ccc(C(=O)NCc3ccco3)o2)cc1	none
O=[N+]([O-])c1ccc(S(=O)(=O)NCCCc2ccccc2)cc1	none (no result: IMP-1 inh-1, PAFAH1B3 inh, PAFAH1B2 FP inh, PAFAH2 FP inh, VIM-2 inhibitor)
CN1CCN(CC(=O)Nc2cc(N(C)C)nc3ccccc23)CC1	VIM-2 inhibitor 19 | IMP-1 inh-2 inactive | VIM-2 FRET ctr inactive | TEM-1 inh inactive | VIM-2 confirm 2 38
Cc1cccn2c(=O)c3cc(C(=O)NCc4ccco4)c(=N)n(C(C)C)c3nc12	VIM-2 inhibitor 13 | IMP-1 inh-2 inactive | VIM-2 FRET ctr inactive | TEM-1 inh inactive | VIM-2 confirm 2 27
Cc1cc(=O)n2c3ccccc3n(CC(O)CN3CCN(CCO)CC3)c2c1C#N (configuration not stated)	VIM-2 inhibitor 22 | IMP-1 inh-2 inactive | VIM-2 FRET ctr inactive | TEM-1 inh inactive | VIM-2 confirm 2 38
COc1ccc(NC(=O)CCc2nnc3ccc(N4CCN(c5cccc(OC)c5)CC4)nn23)cc1	none
O=C(NCc1nnc2c3ccccc3c(-c3ccccc3)nn12)c1ccccc1Cl	VIM-2 inhibitor 17 | IMP-1 inh-2 inactive | VIM-2 FRET ctr inactive | TEM-1 inh inactive | VIM-2 confirm 2 27
Cc1csc2c(C#N)c(=O)c3c(n12)CCC3	VIM-2 inhibitor 14 | IMP-1 inh-2 inactive | VIM-2 FRET ctr inactive | TEM-1 inh inactive | VIM-2 confirm 2 22
CCCCc1nnc(SCC(=O)NC2CCCCC2)n1C	none
Cc1ccc(-c2nn3c(C)nnc3c3ccccc23)cc1S(=O)(=O)NCCO	VIM-2 inhibitor 30 | IMP-1 inh-2 inactive | VIM-2 FRET ctr inactive | TEM-1 inh inactive | VIM-2 confirm 2 37
O=C1c2ccccc2-c2onc3ccc(N4CCCC4)c1c23	PAFAH1B3 inh 74, PAFAH1B2 FP inh 77, PAFAH2 FP inh 88, VIM-2 inhibitor 14 (no result: pPAFAH FP inh) | IMP-1 inh-2 inactive | VIM-2 FRET ctr inactive | TEM-1 inh 2.9 | VIM-2 confirm 2 25
CCN(CC)CCNC(=O)c1cc2c(=O)n(C)c3ccccc3c2n1C	VIM-2 inhibitor 20 | IMP-1 inh-2 inactive | VIM-2 FRET ctr inactive | TEM-1 inh inactive | VIM-2 confirm 2 31
Cc1cc(NCCCO)n2c(nc3ccccc32)c1C#N	none
COc1ccc(C(=O)Nc2ccc(N3CCN(C)CC3)cc2)cc1[N+](=O)[O-]	VIM-2 inhibitor 34 | IMP-1 inh-2 inactive | VIM-2 FRET ctr inactive | TEM-1 inh inactive | VIM-2 confirm 2 60
COCCNc1cc(C)c(C#N)c2nc3ccccc3n12	VIM-2 inhibitor 26 | IMP-1 inh-2 inactive | VIM-2 FRET ctr inactive | TEM-1 inh inactive | VIM-2 confirm 2 39
O=[N+]([O-])c1ccccc1Nc1nc(-c2cccnc2)cs1	VIM-2 inhibitor 16 | IMP-1 inh-2 inactive | VIM-2 FRET ctr inactive | TEM-1 inh inactive | VIM-2 confirm 2 27
COCCNC(=O)c1cc2c(=O)n(C)c3ccccc3c2n1C	VIM-2 inhibitor 14 | IMP-1 inh-2 inactive | VIM-2 FRET ctr inactive | TEM-1 inh inactive | VIM-2 confirm 2 22
O=C(Nc1ccc(N2CCN(C(=O)c3ccccc3F)CC2)cc1)c1cncc(Br)c1	none
CCCCNC(=O)c1cc2c(=O)n3cccc(C)c3nc2s1	VIM-2 inhibitor 21.0 | IMP-1 inh-2 inactive | VIM-2 FRET ctr inactive | TEM-1 inh inactive | VIM-2 confirm 2 24.9
Brc1ccc(-c2ccc(CNCc3ccccn3)o2)cc1	VIM-2 inhibitor 39 | IMP-1 inh-2 inactive | VIM-2 FRET ctr inactive | TEM-1 inh inactive | VIM-2 confirm 2 50
C[C@@H](NC(=O)c1nc[nH]c1C(=O)NCc1ccc(CNC(=O)OC(C)(C)C)cc1)c1ccccc1	none (no result: IMP-1 inh-1, VIM-2 inhibitor)
Cc1ccc([N+](=O)[O-])cc1NC(=O)c1c(-c2ccccc2)noc1C	none
O=C(O)c1ccccc1/C=N/n1c(C2CCCCC2)n[nH]c1=S	VIM-2 inhibitor 15 | IMP-1 inh-2 inactive | VIM-2 FRET ctr 32 | TEM-1 inh inactive | VIM-2 confirm 2 21
Cc1c(NC(=S)N/N=C/c2ccc(O)cc2)c(=O)n(-c2ccccc2)n1C	none
Cc1ccc(OC(=O)c2cccc(C(=O)Oc3ccc(C)cc3)n2)cc1	none
COc1ccc(CN(C(=O)CN2C(=O)c3ccccc3S2(=O)=O)C(C(=O)NCC2CCCO2)c2ccco2)cc1 (configuration not stated)	none
Cn1c(SCC(=O)Nc2ccccc2Oc2ccccc2)nnc1C1CC1	none (no result: IMP-1 inh-1, VIM-2 inhibitor)
[O-]c1n[n+](-c2ccc(Cl)cc2)cc2ccccc12	VIM-2 inhibitor 19 | IMP-1 inh-2 inactive | VIM-2 FRET ctr inactive | TEM-1 inh inactive | VIM-2 confirm 2 inactive
CC(Oc1cccnc1[N+](=O)[O-])C(=O)N1CCc2ccccc21 (configuration not stated)	none (no result: IMP-1 inh-1, VIM-2 inhibitor)
O=C(CSc1nnc(NC(=O)c2ccccc2F)s1)NC1CCCC1	VIM-2 inhibitor 13 | IMP-1 inh-2 inactive | VIM-2 FRET ctr 24 | TEM-1 inh inactive | VIM-2 confirm 2 15
Cc1cccn2c(=O)c3cc(C(=O)NC4CCS(=O)(=O)C4)sc3nc12 (configuration not stated)	VIM-2 inhibitor 15.2 | IMP-1 inh-2 inactive | VIM-2 FRET ctr inactive | TEM-1 inh inactive | VIM-2 confirm 2 24.4
COc1ccc(NC(=O)CCS(=O)(=O)c2ccc(OC)cc2)cc1	none
CN(CC(=O)Nc1ccccc1Cl)C(=O)COC(=O)c1cccs1	none (no result: IMP-1 inh-1, VIM-2 inhibitor)
